Fewer inactive variants are shown than the library holds.
B1: tRNA (parent)
chain: GUUCCGUUGGCGUAAUGGUAACGCGUCUCCCUCCUAAGGAGAAGACUGCGGGUUCGAGUCCCGUACGGAACG

Variants of: B1
Assay: yeast fitness relative to wild type (ratio to wild type); higher = fitter; tRNA-Arg(CCU), competitive growth, 37 C, YPD
How it was run: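 Gene amplicons from the start population and from each of six end populations were read by 100-nucleotide paired-end sequencing. Those end populations came from pooled Saccharomyces cerevisiae strains carrying tRNA-Arg(CCU) gene variants at the native locus, competed in YPD at 37°C for 24 hours. Fitness relative to wild type was worked out from changes in genotype frequencies. Genotypes needed ≥ 100 starting reads, and estimates < 0.5 were set to 0.5.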

Point of comparison: C30U G56A G67C, yeast fitness 0.603. Against it:
- C5U G17A C55A G67A A70G — lower, ≤ 0.5
- A36U A69C — higher, 0.629
- C4A C11G U19G U53C A65C — lower, 0.528
- C11A C27A C29U G58A — lower, ≤ 0.5
- U7A A40U C61G G67U — lower, ≤ 0.5
- A57C C62A A65C — lower, ≤ 0.5
- C4G C5G C34G — lower, ≤ 0.5
- C24U C34A G39A — lower, 0.535
- C11U A21U C66U — higher, 0.816
- G10C G12C C55A — lower, ≤ 0.5
- C5U G9A A65G — higher, 0.736
- A14C U19C C66U — higher, 0.722
- G12A A21G C31A — higher, 0.625
- C22A A45U — higher, 0.837
- U7A U16A C29U C60U C66G G68A — lower, ≤ 0.5
- C22U C46G C49A G56A C60A A70C — lower, 0.534
- U2A G9C U16G C24U G68C — lower, ≤ 0.5
- A14G C24U A65C — lower, 0.542
- A20C C27U — higher, 1.02
- U3C C30G C62A — lower, ≤ 0.5
- C33G G41A U47A C61U A69U — lower, ≤ 0.5
- U2C C4A U13C C29U U47A G52A C62U — lower, ≤ 0.5
- U16G G23A A40C C66U — lower, ≤ 0.5
- A21G A42C — higher, 0.96
- C4A U16C G17A C62A — lower, ≤ 0.5
- U8C C31G — higher, 0.81
- A15G C24G C29U C34G U35C C46G A65G — lower, ≤ 0.5
- U19G C49U C60A C66G — lower, ≤ 0.5
- A37G A43C — higher, 0.89
- C5U C30G A36U G51A G52A U64G — lower, ≤ 0.5
- G10A A45U U53G A65C — lower, ≤ 0.5
- U7C G39C C46U C49U G56A G68C — lower, ≤ 0.5
- U8C C31U C49U — higher, 0.689
- U7G A14G C22U G38A — lower, 0.534
- G9C G17A U19C G23A A42G C49U C55U — lower, ≤ 0.5
- G10A A65U G68A — lower, ≤ 0.5
- A15U C33G G52A A65G — lower, ≤ 0.5
- C5G A14G G63C — lower, ≤ 0.5
- G12A C61A A65U — lower, ≤ 0.5
- A15U A45U G68C — lower, ≤ 0.5
- U35G C49G G52C C62G A69C — lower, ≤ 0.5
- A45C C46G G56C — lower, 0.563
- C24U G58C A65U — higher, 0.644
- C30U G44A C60G — lower, ≤ 0.5
- U19A G52A — higher, 0.679
- A36G C49U A70C — higher, 0.663
- C4A U16A U32C C62U A70U — lower, ≤ 0.5
- C11A C31U — higher, 0.664
- C29U G48A G56C — lower, 0.536
- G12A U19C C31G — lower, ≤ 0.5
- C5A C22G C29A A43U — lower, 0.574
- U3G C4G G6C C29A A36C G52C U64C — lower, ≤ 0.5
- A14U C24U C33A G44C U47C C60G — lower, ≤ 0.5
- C5U U19G C46A C55G — lower, ≤ 0.5
- A14U A20C U28C C46U G58A — higher, 0.678
- U16C C29U A36U A40C C46U U64C — lower, ≤ 0.5
- G23C C27G A45G G52A C66A — higher, 0.634
- U28C A37C A40U A65U — lower, ≤ 0.5
- C46G G48A G58C — higher, 1.15
- U19A A43U C62U — higher, 0.771
- G10A G23C C29U A36C A57U G63A — lower, ≤ 0.5
- C31U C46A G58C — higher, 0.645
- C5U C29G A57G — higher, 0.655
- U2G A14U A20G C33G G67U A69C — lower, ≤ 0.5
- C4G G17A A36G C46U — lower, ≤ 0.5
- G38C G58C — higher, 0.937
- U13C A43U A70C — higher, 0.679
- A15C A21U A69U — lower, ≤ 0.5
- C4G A20U C31G — lower, 0.555
- C5G A14C C31G — lower, ≤ 0.5
- U19G C33U A40C A45C — lower, ≤ 0.5
- U35A G67C — higher, 0.657
- C11U G25A C66U A70C — higher, 0.688
- C4U C24A U59A — higher, 0.65
- C24A A69U — higher, 0.752
- C5U C24U G44C C60A — lower, 0.527
- C24A C29U G50A A65G C66U — lower, ≤ 0.5
- A14G A45G A65U G68C — lower, ≤ 0.5
- C24U A37G G63C C66U — lower, 0.581
- U7A A14C C27U A45U G67A — lower, ≤ 0.5
- A14C A20U — higher, 0.641
- A21C U28A G38A U59C G67A — lower, ≤ 0.5
- C22A A37C A69C — lower, ≤ 0.5
- U32A C49A — lower, 0.582
- U13A A43C A57C — lower, ≤ 0.5
- U7C C11G C24U G48A C66U — lower, ≤ 0.5
- A36U A45U C66U — lower, 0.535
- U2G G10A G50A — lower, ≤ 0.5
- C4A C24A — lower, 0.595
- C5G C60G — lower, 0.581
- C4G C29G C49U — lower, 0.588
- C30G U35C C66U — lower, ≤ 0.5
- U8A G52A G56U — lower, ≤ 0.5
- G6A G17A U19G — lower, 0.512
- A37G C55U G56A C66G — lower, ≤ 0.5
- U2A C5G U8A C24U C61G C66U A69U — lower, ≤ 0.5
- C49G G50A A57C — lower, ≤ 0.5
- A15G A42C G50A U59C A65C — lower, ≤ 0.5
- A36C A70G — higher, 0.605
- U7A A21C — lower, 0.54
- C5U A42C C66U — higher, 0.793
- C34A C46U U47A U59G — lower, ≤ 0.5
- C22A U28C — higher, 0.852
- C4G U53A G56A — lower, ≤ 0.5
- U8C U13A — higher, 0.809
- C5G G12A A36U A42U U59C A65C — lower, ≤ 0.5
- C4A G6A C33U U53C — lower, ≤ 0.5
- G12C A45U G58C A65U A70U — lower, ≤ 0.5
- U2C C30U A37C G38C U54A — lower, ≤ 0.5
- C34A C61G — lower, ≤ 0.5
- U2A C22A A65U — lower, ≤ 0.5
- C5A C11U C29U C31U A42C A69C — lower, ≤ 0.5
- C5U U13G C55U G67C — lower, ≤ 0.5
- A42U C61G — higher, 0.686
- A42C G50C G56A — lower, ≤ 0.5
- C5U U7A U26A G39C — lower, ≤ 0.5
- C22U C46G C49G A57G — lower, ≤ 0.5
- U2G C5A U19A — lower, 0.552
- U7A A14C A42G A57U — lower, ≤ 0.5
- G9A G23A — higher, 0.825
- U2A C5G C11G U19C A20G — lower, ≤ 0.5
- C22U A36C C66A — lower, ≤ 0.5
- C4G A20U C60U A70U — higher, 0.651
- G51A G63C — higher, 0.693
- G25U A36U C49U — lower, ≤ 0.5
- U32A A43G — higher, 0.666
- C29U A70U — higher, 0.827
- C4U G48A G52C U54C — lower, ≤ 0.5
- C4G U64C — higher, 0.872
- C4A G6A C29G — lower, 0.549
- C11G C33G C62G — lower, ≤ 0.5
- C34G U35G G39A — lower, 0.593
- A42U A43G G48C U53A — lower, 0.566
- G41C U59C — higher, 0.933
- C5U C11A A14G — lower, ≤ 0.5
- C11U C24G C61A — lower, 0.569
- U2A A14U C46U — lower, 0.595
- U7A A20U G23C U26A C33A A57U — lower, ≤ 0.5
- G17A C27G G39C — lower, ≤ 0.5
- G41C C66U — higher, 0.83
- U13G U32A C60A G63A — lower, ≤ 0.5
- A43C U47C — higher, 1.07
- U2A A21C C30A C49A — lower, ≤ 0.5
- A20G C46U A57C — lower, 0.514
- U2A G23A C29G A45U C60G C61U A69G — lower, ≤ 0.5
- C4U U19C C31A G41C C55A — lower, ≤ 0.5
- C30U C31G A36C U54A — higher, 0.674
- A20G C61U — higher, 0.964
- A15C U16A C31G C34U A65U C66G — lower, ≤ 0.5
- A14U G23A A40U G48C C55U C61G — lower, ≤ 0.5
- U3G C4G G6C C29A A36C G52C G56A — lower, ≤ 0.5
- C30A C34G A45U — lower, ≤ 0.5
- G17U A37G A42U G48C C49U — lower, ≤ 0.5
- C5U C30U A40U A70C — lower, ≤ 0.5
- G9C C30G — lower, 0.578
- A15U C30G G38A U54C — lower, 0.553
- G17A G63A A69C — lower, 0.537
- A14C A37C — lower, 0.53
- G12A C62A — higher, 0.823
- A20G G25A C33U G39A A57G U59C — lower, ≤ 0.5
- G18A C30G A36C G44C — lower, ≤ 0.5
- U7A G39C A45G — lower, ≤ 0.5
- C22A G67A — higher, 0.888
- C4U A37U — higher, 0.676
- U16A A43U — higher, 1.14
- U8C A21U U32A C55G U59C — lower, ≤ 0.5
